The text below walks through data of ChEMBL document CHEMBL1149768, “Novel Pd(II) complexes of 1-N-substituted 3-phenyl-2-pyrazoline derivatives and evaluation of antiamoebic activity” (Eur J Med Chem, 2008).

The IC50 is the midpoint of a concentration-inhibition curve. A high value points to weaker potency in that assay.

The test has as its system Entamoeba histolytica. Nature of the test: Antiamoebic activity against Entamoeba histolytica HM1 IMSS after 72 hrs by serial dilution method. It is filed as functional, organism-based. The method in brief:
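Compounds were dissolved in DMSO and diluted in medium to 1 mg/mL, then to 0.1 mg/mL, with two-fold serial dilutions in microplate wells. Metronidazole was the standard. Each well got 1.7 × 10⁴ trophozoites, was gassed with N₂ and held at 37 °C for 72 h. Plates were methanol-fixed, eosin-stained and solubilised in 0.1 N NaOH, and OD was read at 490 nm. IC50 came from linear regression of % inhibition versus log dose.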
`CC1CN(C(N)=S)N=C1c1ccccc1` (stereo not given): half-maximal inhibition (IC50) was put at 10.3 µM. This counts as double-digit micromolar. With `Cc1ccccc1NC(=S)N1CC(C)C(c2ccccc2)=N1` (stereo not given), the IC50 was 4.57 µM. In the case of `CC1CN(C(=S)NCc2ccccc2Cl)N=C1c1ccccc1` (stereo not given), it took 4.62 µM to reach half-maximal inhibition (IC50). The same measure for `CC1CN(C(=S)N2CCN(c3ccccc3)CC2)N=C1c1ccccc1` (stereo not given): 8.69 µM; for `CC(C)CNC(=S)N1CC(C)C(c2ccccc2)=N1` (stereo not given): 9.13 µM; for `CC1CN(C(=S)NC2CCCC2)N=C1c1ccccc1` (stereo not given): 8.75 µM. The same measure for `CC(C)NC(=S)N1CC(C)C(c2ccccc2)=N1` (stereo not given): 15.2 µM. The same measure for `CCCCNC(=S)N1CC(C)C(c2ccccc2)=N1` (stereo not given): 4.32 µM; for `CC1CN(C(=S)NC2CCCCC2)N=C1c1ccccc1` (stereo not given): 6.63 µM.

`CC1CN(C(=S)NC2CCCCCCC2)N=C1c1ccccc1` (stereo not given) yielded a 50% inhibitory concentration (IC50) of 2.32 µM. Against the preceding compound, the IC50 is about 2.9-fold lower.
